ChEMBL document CHEMBL5303300, “EUbOPEN Chemogenomics Library - Multiplex” (2023)
Values joined by “and” are separate entries in the source; they are usually repeats but may differ in a detail not shown here. Equal entries are not always repeated.

Tests used:
U2OS = assay: Multiplex assay against U2OS; assay type: toxicity, cell-based; conditions: human, number of replicates 2
Method in brief: (§1)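 Imaging took place on a CQ1 microscope at 37°C and 5% CO2 once compound had been added to live cells stained at seeding with Hoechst33342, BioTracker Green Microtubule Cytoskeleton Dye, MitoTracker Red and Annexin V Alexa Fluor 680. CellPathfinder machine-learning gating classed cells as Hoechst high-intensity objects or normal cells, classed normal cells as having healthy, pyknosed or fragmented nuclei, and classed pyknosed cells as mitotic or apoptotic. Tubulin, mitochondrial-mass and membrane-permeability phenotypes are per cents of the healthy-nucleus cells.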

HEK-293T = assay: Multiplex assay against HEK293T; assay type: toxicity, cell-based; conditions: human, number of replicates 2; method in brief: as §1
[1] = 12 h, 1 µM, compound concentration 1 uM
[2] = 12 h, 10 µM, compound concentration 10 uM
[3] = 24 h, 1 µM, compound concentration 1 uM
[4] = 24 h, 10 µM, compound concentration 10 uM
[5] = 48 h, 1 µM, compound concentration 1 uM
[6] = 48 h, 10 µM, compound concentration 10 uM

Cc1cc(-c2cnc(N)c3c(-c4ccc5scnc5c4)csc23)n(C)n1
Population Apoptotic (%) (U2OS; [1]): 50% and 66%
Population Fragmented Nuclei (%) (U2OS; [1]): 8% and 7%
Population Healthy Nuclei (%) (U2OS; [1]): 86% and 83%
Population Hoechst High Intensity Objects (%) (U2OS; [1]): 0%
Population Membrane Permeable-Phenotype (%) (U2OS; [1]): 0% and 1%
Population Mitochondria Different-Phenotype (%) (U2OS; [1]): 0%
Population Mitotic Cells (%) (U2OS; [1]): 50% and 33%
Population Normal (%) (U2OS; [1]): 100%
Population Pyknosed Nuclei (%) (U2OS; [1]): 4% and 8%
Population Tubulin-Different-Phenotype (%) (U2OS; [1]): 75% and 76%
Total Cell Count (U2OS; [1]): 46 and 136
Population Apoptotic (%) (U2OS; [2]): 66% and 65%
Population Healthy Nuclei (%) (U2OS; [2]): 56% and 80%
Population Hoechst High Intensity Objects (%) (U2OS; [2]): 0%
Population Membrane Permeable-Phenotype (%) (U2OS; [2]): 8% and 11%
Population Mitochondria Different-Phenotype (%) (U2OS; [2]): 17% and 15%
Population Mitotic Cells (%) (U2OS; [2]): 33% and 34%
Population Normal (%) (U2OS; [2]): 100%
Population Pyknosed Nuclei (%) (U2OS; [2]): 24% and 13%
Population Tubulin-Different-Phenotype (%) (U2OS; [2]): 51% and 38%
Population Apoptotic (%) (U2OS; [3]): 50% and 55%
Population Fragmented Nuclei (%) (U2OS; [3]): 5% and 4%
Population Healthy Nuclei (%) (U2OS; [3]): 87% and 86%
Population Hoechst High Intensity Objects (%) (U2OS; [3]): 0%
Population Membrane Permeable-Phenotype (%) (U2OS; [3]): 0% and 1%
Population Mitochondria Different-Phenotype (%) (U2OS; [3]): 0%
Population Mitotic Cells (%) (U2OS; [3]): 50% and 44%
Population Normal (%) (U2OS; [3]): 100% and 99%
Population Pyknosed Nuclei (%) (U2OS; [3]): 7% and 8%
Population Tubulin-Different-Phenotype (%) (U2OS; [3]): 85% and 83%
Population Apoptotic (%) (U2OS; [4]): 76% and 84%
Population Healthy Nuclei (%) (U2OS; [4]): 56% and 80%
Population Hoechst High Intensity Objects (%) (U2OS; [4]): 1% and 0%
Population Membrane Permeable-Phenotype (%) (U2OS; [4]): 8% and 7%
Population Mitochondria Different-Phenotype (%) (U2OS; [4]): 29% and 19%
Population Mitotic Cells (%) (U2OS; [4]): 23% and 15%
Population Normal (%) (U2OS; [4]): 98% and 99%
Population Pyknosed Nuclei (%) (U2OS; [4]): 25% and 15%
Population Tubulin-Different-Phenotype (%) (U2OS; [4]): 42% and 36%
Population Apoptotic (%) (U2OS; [5]): 50% and 60%
Population Fragmented Nuclei (%) (U2OS; [5]): 1% and 5%
Population Healthy Nuclei (%) (U2OS; [5]): 90% and 86%
Population Hoechst High Intensity Objects (%) (U2OS; [5]): 0%
Population Membrane Permeable-Phenotype (%) (U2OS; [5]): 1%
Population Mitochondria Different-Phenotype (%) (U2OS; [5]): 1%
Population Mitotic Cells (%) (U2OS; [5]): 50% and 39%
Population Normal (%) (U2OS; [5]): 100%
Population Pyknosed Nuclei (%) (U2OS; [5]): 7%
Population Tubulin-Different-Phenotype (%) (U2OS; [5]): 81% and 83%
Population Apoptotic (%) (U2OS; [6]): 73% and 82%
Population Fragmented Nuclei (%) (U2OS; [6]): 12% and 5%
Population Healthy Nuclei (%) (U2OS; [6]): 52% and 78%
Population Hoechst High Intensity Objects (%) (U2OS; [6]): 2% and 0%
Population Membrane Permeable-Phenotype (%) (U2OS; [6]): 7%
Population Mitochondria Different-Phenotype (%) (U2OS; [6]): 19% and 13%
Population Mitotic Cells (%) (U2OS; [6]): 26% and 17%
Population Normal (%) (U2OS; [6]): 97% and 99%
Population Pyknosed Nuclei (%) (U2OS; [6]): 35% and 15%
Population Tubulin-Different-Phenotype (%) (U2OS; [6]): 41% and 33%
Population Apoptotic (%) (HEK-293T; [1]): 53% and 52%
Population Fragmented Nuclei (%) (HEK-293T; [1]): 5% and 2%
Population Healthy Nuclei (%) (HEK-293T; [1]): 81% and 85%
Population Hoechst High Intensity Objects (%) (HEK-293T; [1]): 7% and 6%
Population Membrane Permeable-Phenotype (%) (HEK-293T; [1]): 3% and 1%
Population Mitochondria Different-Phenotype (%) (HEK-293T; [1]): 21% and 11%
Population Mitotic Cells (%) (HEK-293T; [1]): 46% and 47%
Population Normal (%) (HEK-293T; [1]): 92% and 93%
Population Pyknosed Nuclei (%) (HEK-293T; [1]): 13% and 11%
Population Tubulin-Different-Phenotype (%) (HEK-293T; [1]): 61% and 56%
Total Cell Count (HEK-293T; [1]): 648 and 641
Population Apoptotic (%) (HEK-293T; [2]): 45% and 68%
Population Fragmented Nuclei (%) (HEK-293T; [2]): 4% and 3%
Population Healthy Nuclei (%) (HEK-293T; [2]): 77% and 84%
Population Hoechst High Intensity Objects (%) (HEK-293T; [2]): 17% and 13%
Population Membrane Permeable-Phenotype (%) (HEK-293T; [2]): 4% and 2%
Population Mitochondria Different-Phenotype (%) (HEK-293T; [2]): 59% and 57%
Population Mitotic Cells (%) (HEK-293T; [2]): 54% and 31%
Population Normal (%) (HEK-293T; [2]): 82% and 86%
Population Pyknosed Nuclei (%) (HEK-293T; [2]): 17% and 12%
Population Tubulin-Different-Phenotype (%) (HEK-293T; [2]): 92% and 91%
Total Cell Count (HEK-293T; [2]): 429 and 378
Population Apoptotic (%) (HEK-293T; [3]): 49% and 53%
Population Fragmented Nuclei (%) (HEK-293T; [3]): 7% and 6%
Population Healthy Nuclei (%) (HEK-293T; [3]): 85% and 86%
Population Hoechst High Intensity Objects (%) (HEK-293T; [3]): 8% and 9%
Population Membrane Permeable-Phenotype (%) (HEK-293T; [3]): 3% and 1%
Population Mitochondria Different-Phenotype (%) (HEK-293T; [3]): 10% and 4%
Population Mitotic Cells (%) (HEK-293T; [3]): 50% and 46%
Population Normal (%) (HEK-293T; [3]): 91% and 90%
Population Pyknosed Nuclei (%) (HEK-293T; [3]): 7%
Population Tubulin-Different-Phenotype (%) (HEK-293T; [3]): 38% and 39%
Total Cell Count (HEK-293T; [3]): 943 and 990
Population Apoptotic (%) (HEK-293T; [4]): 56% and 69%
Population Fragmented Nuclei (%) (HEK-293T; [4]): 6% and 3%
Population Healthy Nuclei (%) (HEK-293T; [4]): 79% and 82%
